# SENP8 block-1 – inhibitors of human SENP8 protease | purified SENP8, Z-RLRGG-aminoluciferin cleavage, luminescence | inhibition, % at 10 µM | AID 2540 | Q96LD8 | 330,000 tested, 1.2% active; in the data active = inhibition above about 50%
# CendR NRP1 mod – NRP-1/CendR interaction modulation. O14786. FAM-RPARPAR peptide binding to NRP-1, fluorescence polarization. inhibition, % at 25 µM. 360,000 tested, 0.85% active. AID 602438;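 active = inhibition or corrected inhibition above about 18%, plus a signal ratio from 0.5 to 1.5, limit read from the data, passing the limit was not always enough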
# SENP1 inh – blocks the human SENP1 SUMO protease catalytic domain; recombinant SENP1 catalytic domain, CyPet-SUMO1-YPet FRET cleavage; inhibition, % at 10 µM; 360,000 tested, 0.21% active;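 active = inhibition at least 30% at 10 µM, raw YFP signal under a set limit, fluorescence ratio 0.5 to 1.5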
#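 Material – human SENP1 catalytic domain · Input – SENP1 enzyme, 20 pM final · Compound dosing – single concentration of 10 µM compound, 0.5% DMSO final · Timing – enzyme reaction for 50 min at room temperature, dark · Measured by – FRET fluorescence in CFP and YFP emission channels · Control set – no-enzyme wells low, DMSO-plus-enzyme wells high control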
# SENP8 block-2 – blocks human SENP8 cleavage of Nedd8 substrate; 360,000 tested, 0.64% active; AID 602440; Q96LD8; inhibition, % at 20 µM; recombinant SENP8, Nedd8 substrate fluorescence; in the data active = inhibition mostly above about 40%, no sharp cut-off; inactive = mostly below about 27%
# SENP7 block – SENP7 protease inhibition; recombinant SENP7, Z-RLRGG-aminoluciferin luminescence, 40 min; inhibition, % at 5 µM; 330,000 tested, 1.5% active; Q9BQF6; AID 434973;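 active = inhibition above about 50% at the single test dose, limit read from the data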
# SENP6 inh – SENP6 protease inhibition | Q9GZR1 | Recombinant SENP6 catalytic domain, aminoluciferin luminescence | inhibition, % at 10 µM | 330,000 tested, 1.8% active | AID 2599;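 active = inhibition above about 50% at the single tested dose, limit read from the data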
# SENP8 inh conf – confirmation of human SENP8 protease inhibitors; shares compounds with SENP8 block-2; purified SENP8, Nedd8-AMC/pro-Nedd8 cleavage fluorescence, 30 min; inhibition, % at 25 µM; 1,400 tested, 15% active; in the data active = inhibition mostly above about 39%, no sharp cut-off; inactive = mostly below about 34%
# Hits are given with their value; - = inactive; . = no result given. This is a sample that favours compounds with a hit; in the whole collection about 3.3% have one here.
SMILES,SENP8 block-1,CendR NRP1 mod,SENP1 inh,SENP8 block-2,SENP7 block,SENP6 inh,SENP8 inh conf
Nc1sc(Cc2ccccc2)cc1C(=O)NC1CCCCC1,.,-,-,-,.,.,.
O=C(Cc1cc(C(F)(F)F)cc(C(F)(F)F)c1)Nc1c(-c2ccccc2)[nH][nH]c1=O,.,-,-,-,.,.,.
CCOC(=O)C(NC(=O)CCl)(Nc1sc(C)c(CC)c1C#N)C(F)(F)F (configuration not stated),-,-,-,-,-,-,.
CC1(C(=O)NCc2ccccc2)CN(S(C)(=O)=O)CC(=O)N1Cc1cccc(C(F)(F)F)c1 (configuration not stated),.,-,-,-,.,.,.
O=c1[nH]c(CN2CCCCC2)ccc1O,.,-,-,68.5,.,.,38.0
CCS(=O)(=O)N1CCC2(CC1)OCCN2S(=O)(=O)c1ccccc1,.,-,-,-,.,.,.
O=C(O)CNc1nc(NCc2ccc(Cl)cc2)ccc1[N+](=O)[O-],.,-,-,-,.,.,.
COC(=O)[C@@]12C[C@@H](CC(=O)NCCCCc3ccccc3)C(=O)N(Cc3ccco3)C1=CCC(C)(C)C2,.,-,-,-,.,.,.
COCc1c(C(=O)NCCc2ccc(OC(F)F)cc2)oc2ccccc12,-,-,-,-,-,-,.
O=c1cc(-c2ccccc2)oc2ccccc12,-,-,-,43,-,-,-
CC1(C)OC(=O)C2=C(C[C@@H](C3CCCC3)O[C@H]2CCc2cccc(Cl)c2)O1,.,-,-,-,.,.,.
CC(=O)NS(=O)(=O)c1ccc(NC(=O)c2ccccn2)cc1,-,-,-,-,-,-,.
Cc1cc(NS(=O)(=O)c2ccc(NC(=O)C(CC(C)C)N3C(=O)c4ccccc4C3=O)cc2)nc(C)n1 (configuration not stated),-,-,-,42.4,-,-,-
COC(=O)Cc1c(C)nc2nc(-c3ccc(C)cc3)[nH]n2c1=O,-,-,-,45.5,-,-,-
O=C(CS(=O)(=O)Cc1ccccc1)N1CCc2ccccc2C1,-,-,-,50,-,-,76
CSCC[C@H](NC(=O)N1CCn2c1nc1ccccc12)C(=O)N[C@H](Cc1ccccc1)C(=O)O,-,-,-,49,-,-,-
COc1ccc(CCN(C)c2ccc(S(=O)(=O)N3CCCC3)cc2[N+](=O)[O-])cc1OC,-,-,-,43,-,-,-
Cc1cccc(-n2cc(-c3ccc([N+](=O)[O-])cc3)[nH]c2=S)c1,-,-,-,-,-,-,.
CC(C)OC(=O)CSc1nnc(-c2ccccn2)n1-c1ccccc1,-,21.3,-,45.0,-,-,-
C=CCN1C=CC(=CC=C(C#N)C#N)C=C1,-,-,-,55.7,-,-,-
Cc1ccc(OCc2nc3ccccc3n2C(C(=O)Nc2c(C)cccc2C)C2CC2)cc1 (configuration not stated),.,-,-,-,.,.,.
COc1ccc(NC2CCCN(C(=O)CSc3ccccn3)C2)cc1OC (configuration not stated),-,-,-,28,-,-,-
Cc1cccc2sc(=S)[nH]c12,.,-,-,-,.,.,.
Cc1ccc(CC(=O)N2CCN(S(=O)(=O)c3ccccc3)CC2)cc1C,-,-,-,-,-,-,.
O=C(CCCCCNC(=O)N1CCn2c1nc1ccccc12)N[C@@H](Cc1ccccc1)C(=O)O,-,-,-,47,-,-,-
SMILES,SENP8 block-1,CendR NRP1 mod,SENP1 inh,SENP8 block-2,SENP7 block,SENP6 inh,SENP8 inh conf
Cc1noc(C)c1S(=O)(=O)NC(=O)C1(C)CCN1C(=O)CC(c1ccccc1)c1ccccc1 (configuration not stated),.,-,-,-,.,.,.
O=C(N/N=C/c1ccc2c(c1)OCO2)c1ccc(Cl)cc1Cl,-,-,-,-,-,-,.
CC(=O)NCCNc1nc2cc(-c3ccc(Cl)cc3C)sc2c(=O)n1C,.,-,-,-,.,.,.
Cc1nc2[nH]c(=O)n(O)c(=O)c2s1,.,-,-,-,.,.,.
COc1ccc(C(=O)CSc2nnc(C(CO)NC(=O)c3ccc(OC)cc3)n2C)cc1 (configuration not stated),-,-,-,72.8,-,-,-
CCCN1C=CC(=CC=C(C#N)C#N)C=C1,-,-,-,50.4,-,-,-
Cc1csc2c(N3CCN(C(=O)c4ccc(C(C)(C)C)cc4)CC3)ncnc12,-,-,-,40,-,-,-
CC(=O)C1=C(C)NC2(O)c3ccccc3C(=O)C12O (configuration not stated),-,-,-,65.6,-,-,53.3
Cc1cc(C)c(C(=O)COC(=O)c2cccc(S(=O)(=O)N3CCOCC3)c2)cc1C,.,-,-,-,.,.,.
COc1ccccc1OCCCCN1CCN(c2ccccc2OC)CC1,-,-,-,48,-,-,-
COc1ccc(-c2nc3c(Cl)cc(C(F)(F)F)cn3c2Cc2cccc(F)c2)cc1OC,.,-,-,-,.,.,.
CCOC(=O)N1CCC(Nc2ccc(N3C(=O)C4CCCCC4C3=O)cc2[N+](=O)[O-])CC1 (configuration not stated),-,-,-,38,-,-,-
CCCCCCN1C=CC(=C/C=C(\C#N)C(=O)OCC)C=C1,-,-,-,36.5,-,-,-
COc1ccc(NC(=O)c2cccc(S(=O)(=O)Nc3ccc(Br)cc3)c2)cn1,-,-,-,-,-,-,.
Cc1nn(-c2ccccc2)c(N2CCCC2)c1/C=N/Nc1ccc(S(=O)(=O)Nc2ccccc2)cc1[N+](=O)[O-],-,-,-,63.9,-,-,-
CCCc1cc(C(=O)Nc2cccnc2Cl)no1,-,-,-,-,-,-,.
Cc1ccc(C(=O)N/C(=C/c2ccc(-c3cccc([N+](=O)[O-])c3)o2)C(=O)NC(C)C)cc1,-,-,-,47.4,-,-,-
Cc1nc(N)sc1-c1csc(NCc2ccccc2)n1,-,-,-,-,-,-,.
COc1ccc(CCNC(=O)CCC(=O)N2CCN(S(=O)(=O)c3ccc(Cl)cc3)CC2)cc1OC,-,-,-,44,-,-,-
Cc1cc(C2=CC(=O)C[C@H](c3ccc(F)cc3)C2)ccc1F,.,-,-,-,.,.,.
COc1ccc(CCNC(=O)CCC(=O)N2CCN(S(=O)(=O)c3ccccc3)CC2)cc1OC,-,-,-,48,-,-,-
CC(=O)NC(c1ccccc1)c1nc(/C=C/c2ccccc2)cs1 (configuration not stated),.,-,-,-,.,.,.
CCCCc1ccc(NC(=S)Nc2ccc(Nc3ccc(OC)cc3)cc2)cc1,-,-,-,42,-,-,-
CCOc1ccc(CCNC(=O)C(C)n2nc(C)n3c(cc4occc43)c2=O)cc1OCC (configuration not stated),-,-,-,42,-,-,-
Cc1cnc(C2OCCO2)c2cccc(N)c12,.,-,-,-,.,.,.

# Screens from PubChem.
